This note sets out measurements from ChEMBL document CHEMBL2157962, “A fluorous and click approach for screening potential PET probes: Evaluation of potential hypoxia biomarkers” (Bioorg Med Chem, 2012).

For data set [1], the system named is MCF7. Nature of the data set: Drug uptake in human MCF7 cells at 0.5 to 1.0 MBq/mL after 1 hr measured 60 mins post wash out in hypoxic condition by gamma counting. The following applies: mcf7, 1 h. In kind it is ADME, cell-based. The gist of the method:
(§1)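 MCF-7 cells were preconditioned 4 h normoxic or hypoxic (5% CO2/95% N2), then given ¹⁸F tracer (0.5–1.0 MBq/mL) for 1 h at 37 °C. Radioactive medium was replaced with fresh RPMI 1640 (10% FBS) for a further 1 h under the same oxygen condition. Cells were then PBS-washed, lysed in 1 M NaOH and gamma counted. Retained activity is given as % of added.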

Data set [2] has as its system MCF7. Kind of data set: Drug uptake in human MCF7 cells at 0.5 to 1.0 MBq/mL after 1 hr in hypoxic condition by gamma counting. In kind it is ADME, cell-based. The following applies: mcf7, 1 h. Put shortly: (§2)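 MCF-7 cells in RPMI 1640 with 10% FBS were seeded at 100,000 cells/well and grown 24 h, then held 4 h normoxic (5% CO2) or hypoxic (5% CO2/95% N2 chamber, 37 °C). ¹⁸F-labeled tracer (0.5–1.0 MBq/mL in PBS) was added for 1 h at 37 °C. Cells were washed twice with PBS, lysed in 1 M NaOH, and gamma counted. Uptake is expressed as % of added activity; 6 replicates.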

Data set [3] deals with MCF7. Kind of data set: Drug uptake in human MCF7 cells at 0.5 to 1.0 MBq/mL after 1 hr measured 60 mins post wash out in normoxic condition by gamma counting. Type of data set: ADME, cell-based. The following applies: mcf7, 1 h. The gist of the method:
as §1

For data set [4], the system named is MCF7. Nature of the data set: Drug uptake in human MCF7 cells at 0.5 to 1.0 MBq/mL after 1 hr in normoxic condition by gamma counting. Type of data set: ADME, cell-based. The following applies: mcf7, 1 h. Put shortly: as §2
Data set [5] in a line: 1-Octanol-phosphate buffer partition coefficient, log P of the compound at pH 7.4 after 30 mins by shake-flask method. In kind it is physicochemical. The gist of the method:
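Shake-flask: about 0.01–0.1 mg/mL compound shaken in 1-octanol and 50 mM phosphate buffer (pH 7.4) for 30 min at room temperature. Equal amounts of each phase quantified by HPLC UV absorbance (C18, isocratic ethanol:water). Triplicate, mean ± SD.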

Data set [6] can be described thus: Drug metabolism of the compound assessed as reduction rate assessed per unit of enzyme in anoxic conditions in presence of bovine milk xanthine oxidase. Type of data set: physicochemical. The conditions noted are these: cattle. The gist of the method: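 Xanthine oxidase in PBS (0.118 unit) added to 0.29 mM xanthine (reducing substrate) plus 0.12 mM nitroaromatic (oxidizing substrate) in 50 mM PBS pH 7.5 at 37 °C. Solutions argon-degassed 20 min; sealed cuvette. Rate taken from initial absorbance loss at λmax (>325 nm) or at the 249 nm isosbestic point, converted to nmol/min via extinction coefficients. Triplicate, mean ± SD.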

Data set [7] concerns MCF7. Kind of data set: Drug uptake in human MCF7 cells at 0.3 MBq/umol after 1 hr in hypoxic condition by gamma counting. The conditions noted are these: mcf7, 1 h. In kind it is ADME, cell-based. The gist of the method: (§3)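 MCF-7 cells were grown in RPMI 1640 with 10% FBS and 1% P/S, seeded at 100,000 cells/well, and cultured 24 h at 37 °C in 5% CO2. They were then kept 4 h in a sealed chamber flushed with 5% CO2/95% N2 (10 L/min, 15 min). ¹⁸F-tracer (0.5–1.0 MBq/mL in PBS) was added for 1 h at 37 °C under hypoxia. Cells were PBS-washed twice, lysed in 1 M NaOH, and gamma-counted; uptake is % of added activity, n=6.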

Data set [8] deals with MCF7. Kind of data set: Drug uptake in human MCF7 cells at 30 GBq/umol after 1 hr in hypoxic condition by gamma counting. Type of data set: ADME, cell-based. The following applies: mcf7, 1 h. The gist of the method:
as §3

The test system of data set [9] is MCF7. Kind of data set: Drug uptake in human MCF7 cells at 30 MBq/umol after 1 hr in hypoxic condition by gamma counting. The conditions noted are these: mcf7, 1 h. Type of data set: ADME, cell-based. The gist of the method:
as §3

For the compound `O=[N+]([O-])c1cnc(NCc2cn(CC[18F])nn2)s1`, the Drug uptake entry in the data set on MCF7 [1], in the data set on MCF7 [2], in the data set with MCF7 [3] and in the data set on MCF7 [4] was “Active” each time.
As to `O=[N+]([O-])c1ncccc1NCc1cn(CC[18F])nn1`, the Drug uptake result with MCF7 [2] and in the data set with MCF7 [4] was “Active” throughout.
`O=[N+]([O-])c1ccnn1Cc1cn(CC[18F])nn1`: in the data set on MCF7 [2], the Drug uptake entry is “Not Active”.
For the compound `O=[N+]([O-])c1nccn1Cc1cn(CC[18F])nn1`, the Drug uptake entry with MCF7 [2] and in the data set with MCF7 [4] was “Active” each time.
As to `O=[N+]([O-])c1cnc(NCc2cn(CCF)nn2)s1`, the log distribution coefficient (logD) (as a rule, the decadic logarithm of the distribution of all forms, ionised or not, between an organic phase and buffer at a given pH) at 0.5 h in data set [5] was found to be 0.79. For the same compound, in data set [6], the Drug metabolism amounted to 277 nmol/min/U.
On the same counts, the results for `O=[N+]([O-])c1ncccc1NCc1cn(CCF)nn1` are 0.04 and 58 nmol/min/U.
On the same counts, the results for `O=[N+]([O-])c1ccnn1Cc1cn(CCF)nn1` are 0.03 and 20 nmol/min/U.
On the same counts, the results for `O=[N+]([O-])c1nccn1Cc1cn(CCF)nn1` are -0.41 and 36 nmol/min/U.
For the compound `O=[N+]([O-])c1nccn1CC(O)CF` (stereo unspecified) [FLUOROMISONIDAZOLE], the Drug metabolism in [6] was 37 nmol/min/U.
As for `O=[N+]([O-])c1nccn1CC(O)C[18F]` (stereo unspecified) [[18F]FLUOROMISONIDAZOLE], the results for the Drug uptake in the data set on MCF7 [7], in the data set on MCF7 [8] and with MCF7 [9] were 1.1%, 3.9% and 3.2%, respectively.
